The source of these data is PMC4298165 (Cell, 2014).

For one test, the system named is TRiC. Kind of test: Crosslinking-mass spectrometry. In kind it is binding. Particulars: DSS crosslinking, trypsin, tandem MS, xQuest. The method, boiled down:
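Intact TRiC crosslinked with DSS to full-length actin, tubulin or HIV Gag. Crosslinked samples were trypsin-digested and enriched for crosslinked species before MS. Crosslink sites on CCT subunits were mapped onto the apical-domain structure.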

In a further test the test system is intact purified TRiC. As to the kind of experiment: NMR chemical shift perturbation of 15N p6 with intact purified TRiC. In kind it is binding. Particulars: Fig. S4D.
Test [1] has as its system ApiCCT3. As to the kind of experiment: NMR chemical-shift mapping, 15N-labeled p6 with unlabeled ApiCCT3. The class given is binding. To be noted: 15N-1H HSQC, 0, 2.5, 5 and 10-fold excess ApiCCT3. The method, boiled down:
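Recombinant p6 was expressed with 15N/13C isotope labeling and purified. Chemical-shift mapping used 300 µM protein samples on an 800 MHz spectrometer with a cryogenic probe.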

The subject of the next test is CCT3. To be noted: cited from earlier work.
In test [2] the test system is ApiCCT3. In kind it is binding. To be noted: 15N-1H HSQC.
A further test has as its system endogenous TRiC. As to the kind of experiment: Biotin affinity isolation from HEK293 extracts and TRiC immunoblot. To be noted: biotinylated peptide, HEK293 extract, immunoblot against CCT5 and CCT2. In kind it is binding, human.
Another test deals with p6. Kind of test: SPR kinetics of ApiCCT3 alanine mutants on immobilized p6. The class given is binding, HIV. Particulars: 31 surface-exposed residues substituted.
Test [3] addresses T1, apical domain of CCT3 (ApiCCT3) (UniProt P49368 210-380).
T1 sequence (looked up): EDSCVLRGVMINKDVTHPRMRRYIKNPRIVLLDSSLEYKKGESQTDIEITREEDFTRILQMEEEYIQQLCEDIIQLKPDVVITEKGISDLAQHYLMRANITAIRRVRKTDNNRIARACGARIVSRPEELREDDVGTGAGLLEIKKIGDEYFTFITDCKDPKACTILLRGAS
Kind of test: SPR.

With actin, the “location of heterotypic TRiC crosslinks” value in the test with TRiC was “localized to substrate determinants previously implicated in TRiC binding”.

Take “p6: 54 amino acid long HIV protein p6 (LQSRPEPTAPPEESFRSGVETTTPPQKQEPIDKELYPLTSLRSLFGNDPSSQ)”: the “chemical shift perturbation of 15N p6 by intact TRiC” value in the test on intact purified TRiC was “the same subset of p6 residues was affected upon addition of intact TRiC”. Besides, in the test on ApiCCT3 [1], the “chemical shift perturbation of 15N-p6 by ApiCCT3” value is reported as “concentration-dependent chemical shift perturbation in a subset of peaks”. Besides, the “association with CCT3” value in the test on CCT3 is given as “associate directly with subunit CCT3 of TRiC”. In addition, the “chemical shift perturbation of 15N-ApiCCT3” value in the test with ApiCCT3 [2] (300 µM protein sample, 800 MHz, 0, 5, 10, 20-fold excess p6 (Fig. 2)) is “concentration-dependent shifts in a specific subset of peaks”. In addition, the “number of ApiCCT3 peaks perturbed weakly” value in the test on ApiCCT3 [2] (> 0.1 p.p.m.) is on record as 4 peaks. Also, in the test with ApiCCT3 [2] (> 0.2 p.p.m.), the “number of ApiCCT3 peaks strongly perturbed” value is recorded as 5 peaks. Besides, the “binding to endogenous TRiC” value in the test on endogenous TRiC is listed as “bound TRiC”.

B1: Y274A (protein)
chain: MMGHRPVLVLSQNTKRESGRKVQSGNINAAKTIADIIRTCLGPKSMMKMLLDPMGGIVMTNDGNAILREIQVQHPAAKSMIEISRTQDEEVGDGTTSVIILAGEMLSVAEHFLEQQMHPTVVISAYRKALDDMISTLKKISIPVDISDSDMMLNIINSSITTKAISRWSSLACNIALDAVKMVQFEENGRKEIDIKKYARVEKIPGGIIEDSCVLRGVMINKDVTHPRMRRYIKNPRIVLLDSSLEYKKGESQTDIEITREEDFTRILQMEEEAIQQLCEDIIQLKPDVVITEKGISDLAQHYLMRANITAIRRVRKTDNNRIARACGARIVSRPEELREDDVGTGAGLLEIKKIGDEYFTFITDCKDPKACTILLRGASKEILSEVERNLQDAMQVCRNVLLDPQLVPGGGASEMAVAHALTEKSKAMTGVEQWPYRAVAQALEVIPRTLIQNCGASTIRLLTSLRAKHTQENCETWGVNGETGTLVDMKELGIWEPLAVKLQTYKTAVETAVLLLRIDDIVSGHKKKGDDQSRQGGAPDAGQE
Take B1: the “impact of Ala substitution in ApiCCT3 on p6 binding” value in the test with p6 was “no impact on p6 binding”.

B2: HIV protein p6 (natural protein)
chain: LQSRPEPTAPPEESFRSGVETTTPPQKQEPIDKELYPLTSLRSLFGNDPSSQ
In test [3], B2 gave a Kd of 0.25 to 0.5 µM.

B3: tubulin: full length physiological substrate of TRiC (protein)
chain: MREIIHISTGQCGNQIGAAFWETICGEHGLDFNGTYHGHDDIQKERLNVYFNEASSGKWVPRSINVDLEPGTIDAVRNSAIGNLFRPDNYIFGQSSAGNVWAKGHYTEGAELVDSVMDVIRREAEGCDSLQGFQITHSLGGGTGSGMGTLLISKIREEFPDRMMATFSVLPSPKTSDTVVEPYNATLSVHQLVEHSDETFCIDNEALYDICQRTLKLNQPSYGDLNNLVSSVMSGVTTSLRYPGQLNSDLRKLAVNLVPFPRLHFFMVGYAPLTAIGSQSFRSLTVPELTQQMFDAKNMMAAADPRNGRYLTVAAFFRGKVSVKEVEDEMHKVQSKNSDYFVEWIPNNVQTAVCSVAPQGLDMAATFIANSTSIQELFKRVGDQFSAMFKRKAFLHWYTSEGMDELEFSEAESNMNDLVSEYQQYQEATVEDDEEVDENGDFGAPQNQDEPITENFE
Take B3: in the test with TRiC, the “crosslinks to TRiC subunits” value is recorded as “crosslinked to multiple TRiC subunits through specific regions in the polypeptide” and the “location of heterotypic TRiC crosslinks” value is “localized to substrate determinants previously implicated in TRiC binding”.
